An excerpt weighted towards active compounds, which were near 2.8% of everything screened.
m5-HT2A agonist = activates the mouse 5-HT2A serotonin receptor; P35363; CHO-K1 mHTR2A beta-arrestin complementation, luminescence; percent of 30 µM serotonin response; activation, % at 7.6 µM; 0.66% of 360,000 active; AID 624169;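 active = activation above a run cutoff, the mean activation of all tested compounds plus 3 SD, cut at about 14% in these data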;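 also: 0% = plate median of compound wells and 100% = 30 µM serotonin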
Target sequence (P35363 whole entry, looked up): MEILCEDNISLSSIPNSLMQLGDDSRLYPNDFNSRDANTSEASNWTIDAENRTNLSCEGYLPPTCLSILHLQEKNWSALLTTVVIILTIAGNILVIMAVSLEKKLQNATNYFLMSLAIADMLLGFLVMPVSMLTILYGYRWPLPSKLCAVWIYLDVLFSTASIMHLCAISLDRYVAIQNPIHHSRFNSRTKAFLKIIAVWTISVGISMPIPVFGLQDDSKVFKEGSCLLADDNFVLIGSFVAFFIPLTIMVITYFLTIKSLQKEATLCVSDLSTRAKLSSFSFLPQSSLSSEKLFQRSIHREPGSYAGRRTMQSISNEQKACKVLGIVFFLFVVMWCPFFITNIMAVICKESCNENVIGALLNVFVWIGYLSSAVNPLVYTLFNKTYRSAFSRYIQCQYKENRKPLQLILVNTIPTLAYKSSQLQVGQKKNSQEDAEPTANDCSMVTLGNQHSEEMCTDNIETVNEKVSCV
MC4R antag cAMP = antagonists of human melanocortin 4 receptor (MC4R); P32245; MC4R-expressing cells, MTII-stimulated cAMP, LANCE TR-FRET; inhibition, % at 6.5 µM; 0.48% of 360,000 active;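 active = inhibition above its plate's cutoff, the mean of tested wells on that plate plus 3 SD, cut at about 29% in these data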;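 also: 0% = Melanotan II alone and 100% = Melanotan II plus saturating MCL0020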
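System: U2OS-MC4R stable cell line; Technique: Eu-cAMP/anti-cAMP TR-FRET, emission 671 nm; Repeats: single well per compound; Also added: Melanotan II; Dosing: one concentration, 6.5 µM nominal; Schedule: 30-min compound, 1-h challenge, 1-h detection, room temperature.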
EBI2 block = EBI2 (human) antagonism | P32249 | EBI2 beta-arrestin recruitment, luminescence, 7a,25-OHC stimulated | inhibition, % at 5 µM | 0.81% of 360,000 active; in the data active = inhibition above about 38%;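 also: enzyme fragment complementation signal reports receptor beta-arrestin coupling in cells; 0% = agonist plus DMSO wells and 100% = wells without agonist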
MC4R ag barr = agonists of human melanocortin 4 receptor (MC4R) beta-arrestin | 0.98% of 360,000 active | U2OS MC4R beta-arrestin complementation, luminescence; percent of melanotan II response, DMSO zero | activation, % at 8.9 µM;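 active = activation above a per-plate cutoff, the mean activation of sample wells on that plate plus 3 SD, cut at about 8% in these data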
MC4R barr conf = human MC4R beta-arrestin agonism confirmation | U2OS MC4R beta-arrestin recruitment, luminescence; scaled DMSO 0%, Melanotan II 100% | shares compounds with MC4R ag barr | activation, % at 8.9 µM | 31% of 2,400 active;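 active = mean activation across replicates above the hit cutoff set in the earlier primary screen, cut at about 8% in these data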
MOR DOR agonist = OPRM1-OPRD1 heterodimer agonism counter-screen; shares compounds with MC4R ag barr; U2OS PathHunter beta-arrestin, beta-gal luminescence; percent of deltorphin B response, DMSO zero; activation, % at 9.2 µM; 5.8% of 2,400 active;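 active = mean activation across replicates exceeds the hit threshold derived in the earlier primary screen, cut at about 18% in these data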;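 also: 100% = deltorphin B at 0.9 µM final and 0% = DMSO alone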
* = called active by the depositor; x = no result shown.

SMILES	m5-HT2A agonist	MC4R antag cAMP	EBI2 block	MC4R ag barr	MC4R barr conf	MOR DOR agonist
COc1ccc(CC(N)c2csc(NC(=O)Nc3ccccc3Oc3ccccc3)n2)cc1 (stereo not given)	1.5	8.5	-6.6	12.1*	7.6	21.1*
Oc1cccc(C(=S)N2CCC(Cc3ccccc3)CC2)c1	-4.0	-0.1	-1.8	10.4*	5.6	10.8
NC(CCc1ccccc1)c1csc(Nc2ccc(C(=O)NCCO)cc2)n1 (stereo not given)	-3.6	6.9	-12.4	1.2	x	x
Nc1ccn(C2OC(COP(=O)(O)O)C(O)C2O)c(=O)n1 (stereo not given)	-4.5	1.7	-7.3	-1.6	x	x
CCNC(=O)C1CCCN(C(=O)c2ccco2)CC1 (stereo not given)	-2.7	-1.7	-12.0	0.0	x	x
O=C(CCC(=O)N1CCN(S(=O)(=O)c2ccccc2Cl)CC1)c1ccccc1	2.5	-1.8	5.1	-2.2	x	x
CC(NC(C(=O)c1ccccc1)c1ccccc1)c1ccccc1 (stereo not given)	0.8	14.7	8.9	11.8*	0.2	5.6
N#CCCN(C(=S)NC(=O)C1CCCCC1)c1ccccc1F	8.7	0.5	-3.6	-0.3	x	x
COC(=O)C1=C(C)N(Cc2ccccc2)C(=NCC(C)C)N[C@H]1c1cccc(C(F)(F)F)c1	-10.0	7.8	-13.8	15.7*	17.5*	23.2*
COC(=O)Cc1ccccc1NS(=O)(=O)c1ccc(C)cc1	-2.8	x	8.5	x	x	x
O=C(COc1ccccc1)Nc1nnc(-c2ccc3c(c2)CCCC3)o1	-0.5	-0.5	-1.6	-2.2	x	x
O=C(CCN1C(=O)/C(=C/C=C/c2ccccc2)SC1=S)Nc1ccccn1	4.6	14.4	21.5	34.1*	21.6*	11.8
COc1ccc(-c2cc(C(=O)N3CCN(Cc4ccccc4)CC3)no2)cc1OC	-2.4	5.8	-18.5	-3.4	x	x
COc1ccc(/C=N/NC(=O)c2sccc2C)c2ccccc12	2.1	-2.8	8.8	19.4*	10.8*	7.6
COc1ccccc1CC(=O)NCc1csc(-c2cccs2)n1	-0.6	3.8	7.8	0.0	x	x
CCCNc1c(NS(=O)(=O)c2ccc3c(c2)CCCC3)c(=O)oc2ccccc12	9.9	6.0	3.0	14.2*	2.8	3.0
CC1(C(=O)NCc2ccc3c(c2)OCO3)CCN1Cc1csc2ccccc12 (stereo not given)	-6.8	-2.2	29.6	-0.9	x	x
COc1ccc(CNC(=O)Nc2nc(C(N)Cc3ccc(Cl)cc3)cs2)cc1 (stereo not given)	-12.3	-6.3	0.2	4.6	x	x
COc1ccc(N2C(=O)c3ccc(C(=O)OC(C)C)cc3C2=O)cc1	-2.8	3.9	-5.5	0.6	x	x
CC1CCC(C(C)C)C(OC(=O)Cn2c(-c3ccc(Cl)cc3)[n+](C)c3ccccc32)C1 (stereo not given)	6.0	-1.2	10.3	28.1*	7.7	8.6
CN(Cc1ccccc1)C(=O)c1ccc(Nc2nc(C(N)Cc3ccc(C(F)(F)F)cc3)cs2)nc1 (stereo not given)	5.2	20.2	8.6	40.3*	22.2*	33.4*
O=C(Nc1nc2cc3c(cc2s1)OCO3)c1ccc(N2C(=O)CCC2=O)cc1	3.9	14.9	-7.2	11.9*	-0.2	12.5
CCOC(=O)c1c(C)[nH]c(C)c1C(=O)COC(=O)c1cc(OC)cc(OC)c1	-7.6	-2.9	3.2	-2.8	x	x
Cc1ccccc1-c1cc2nc(NCCc3ccncc3)n(C)c(=O)c2s1	4.0	1.1	16.6	-0.6	x	x
CC(C)(C)c1ccc(S(=O)(=O)NNC(=O)c2cc3ccccc3[nH]2)cc1	10.9	9.6	19.1	16.7*	7.7	15.9
SMILES	m5-HT2A agonist	MC4R antag cAMP	EBI2 block	MC4R ag barr	MC4R barr conf	MOR DOR agonist
O=C1C[C@H]2CCCCC(=O)N3CC[C@@H](C1)[C@@H]23	-0.2	-3.0	-0.9	-0.8	x	x
CCSc1ncnc2c1oc1ccccc12	-0.7	-1.7	11.1	-0.3	x	x
CCN(CC(=O)Nc1c(C(=O)OC)[nH]c2ccccc12)c1ccc2c(c1)OCO2	3.8	-17.2	-2.4	0.3	x	x
O=C(CSc1ccc(Cl)cc1)NC1CCCc2ccccc21 (stereo not given)	-2.6	2.6	14.1	10.9*	3.0	5.5
COc1ccc(C(=O)N(C)CCOc2ccc(Cl)cc2)cc1S(=O)(=O)N1CCCC1	-3.1	2.9	15.0	-1.6	x	x
Cc1nc(Nc2ccc(F)cc2)nc(Nc2ccc(F)cc2)c1[N+](=O)[O-]	-1.4	10.1	16.9	13.2*	5.5	3.2
CC1CCC(C(C)C)C(NC(=O)c2ccncc2)C1 (stereo not given)	-3.2	x	-2.1	x	x	x
Cc1ccc(S(=O)(=O)N2CCC(C(=O)NCC3CC3)CC2)cc1	2.9	20.3	-17.9	1.2	x	x
Cc1cc(OC(F)F)ccc1NC(=S)NCCc1ccccc1	-2.6	8.1	-2.4	-2.3	x	x
Cc1ccc(-n2nnc3c(SCC(=O)NCc4ccco4)ncnc32)cc1	-4.7	4.1	-0.9	13.5*	1.1	4.7
NC(c1ccccc1)c1csc(NC(=O)Nc2ccccc2Oc2ccccc2)n1 (stereo not given)	-6.3	-3.6	0.9	23.4*	35.1*	13.4
CCOC(=O)c1ccc(NC(=S)Nc2cccc(C)n2)cc1	-0.3	0.9	19.7	21.9*	6.9	7.1
O=C(COC(=O)c1cccnc1Nc1ccccc1F)NCc1ccc2c(c1)OCO2	-2.6	-0.5	1.8	10.5*	2.5	1.8
O=C(CCN1C(=O)/C(=C/C=C/c2ccccc2)SC1=S)Nc1cccnc1	-3.4	-7.3	38.4	11.8*	32.4*	12.5
O=c1c2cnn(-c3ccc(F)cc3)c2ncn1Cc1ccccc1	-0.8	2.9	1.5	13.9*	-0.1	4.3
Clc1ccc(C2=Nn3c(nnc3-c3cc(-c4ccccc4)n[nH]3)SC2)cc1	0.6	-4.9	-1.8	40.7*	22.7*	7.6
O=C1CC(c2cc(Br)ccc2F)c2cc3c(cc2N1)CCC3 (stereo not given)	-2.5	-21.8	-8.6	16.3*	3.3	3.9
CC1CCc2c(sc3ncn4c(SCC(=O)NCc5ccco5)nnc4c23)C1 (stereo not given)	1.3	-15.8	7.6	10.0*	9.9*	4.3
CCOC(=O)C1(CCCc2ccccc2)CCN(Cc2cnn(C)c2)CC1	-6.2	13.0	14.3	-0.2	x	x
FC(F)(F)c1cccc(NC(=S)NC(c2ccccc2)c2ccccc2)c1	-6.2	10.5	-14.2	10.3*	5.6	10.4
CC(Sc1nnc(C2CC2)n1C1CC1)C(=O)N(C)C1(C#N)CCCCC1 (stereo not given)	0.9	-0.1	-11.7	-2.0	x	x
